Structures can show the parent of a compound that is named as a salt. Active and inactive are the calls of the source. The rule behind the calls is not given here.
Assays:
NCI/ADR-RES = assay: Cytotoxicity against human MCF7/ADR cells after 72 hrs by MTT assay; assay type: functional, cell-based
Summary of the method: (§1)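 MTT viability assay on human cell lines, with values given as IC50. Lines used: gemcitabine-resistant pancreatic cancer G3K, breast adenocarcinoma MCF-7, its adriamycin-resistant subline MCF-7/Adr, triple-negative breast cancer MDA-MB-231, nontumorigenic breast epithelial MCF10A, non-small-cell lung cancer A549, and promyelocytic leukemia HL-60.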

[1] = Cytotoxicity against human G3K cells after 72 hrs by MTT assay; assay type: functional, cell-based; summary of the method: as §1
MDA-MB-231 = assay: Cytotoxicity against human MDA-MB-231 cells after 72 hrs by MTT assay; assay type: functional, cell-based; conditions: MDA-MB-231, 72 h
MCF7 = assay: Cytotoxicity against human MCF7 cells after 72 hrs by MTT assay; assay type: functional, cell-based; conditions: MCF7, 72 h; summary of the method: as §1
MCF-10A = assay: Cytotoxicity against human MCF10A cells after 72 hrs by MTT assay; assay type: functional, cell-based; summary of the method: as §1
Escherichia coli = assay: Antimicrobial activity against Escherichia coli ATCC 11775 at 1 ug after 24 hrs by paper disc agar diffusion method; assay type: functional, organism-based; conditions: DSM 30083 = JCM 1649 = ATCC 11775
Klebsiella aerogenes = assay: Antimicrobial activity against Enterobacter aerogenes ATCC 13048 at 1 ug after 24 hrs by paper disc agar diffusion method; assay type: functional, organism-based
Candida albicans = assay: Antimicrobial activity against Candida albicans ATCC 10231 at 1 ug after 24 hrs by paper disc agar diffusion method; assay type: functional, organism-based
Bacillus subtilis = assay: Antimicrobial activity against Bacillus subtilis ATCC 6051 at 1 ug after 24 hrs by paper disc agar diffusion method; assay type: functional, organism-based
Pseudomonas aeruginosa = assay: Antimicrobial activity against Pseudomonas aeruginosa ATCC 10145 at 1 ug after 24 hrs by paper disc agar diffusion method; assay type: functional, organism-based
A549 = assay: Cytotoxicity against human A549 cells after 72 hrs by MTT assay; assay type: functional, cell-based; conditions: A549, 72 h; summary of the method: as §1
HL-60 = assay: Cytotoxicity against human HL60 cells after 72 hrs by MTT assay; assay type: functional, cell-based; conditions: HL-60, 72 h; summary of the method: as §1

SMILES: CC(C)=C/C=C\[C@H](C)[C@H]1CC[C@]2(C)C[C@H]3[C@H](C(=O)C[C@@]3(C)O)/C(C=O)=C\C[C@@H]12
- IC50 (NCI/ADR-RES): 4.1 µM
- IC50 [1]: > 20 µM
- IC50 (MDA-MB-231): 5.9 µM
- IC50 (MCF7): 5.1 µM
- IC50 (MCF-10A): 8.4 µM

SMILES: CO[C@@H]1O[C@]2(OC)C[C@@](C)(O)[C@H]3C[C@@]4(C)CC[C@H]([C@@H](C)/C=C\C=C(C)C)[C@@H]4C/C=C/1[C@@H]32
- Activity (Escherichia coli): inactive
- Activity (Klebsiella aerogenes): inactive
- IC50 (NCI/ADR-RES): 5.4 µM
- Activity (Candida albicans): inactive
- IC50 [1]: 19.1 µM
- IC50 (MDA-MB-231): 18.5 µM
- IC50 (MCF7): 13.2 µM
- IC50 (MCF-10A): > 40 µM
- Activity (Bacillus subtilis): inactive
- Activity (Pseudomonas aeruginosa): inactive

SMILES: CC1=CC(=O)[C@H]2/C(C=O)=C\C[C@H]3[C@@H]([C@@H](C)/C=C\[C@@H](O)C(C)(C)O)CC[C@]3(C)C[C@H]12
- IC50 (A549): 33.8 µM
- IC50 (HL-60): 7.2 µM

SMILES: CO[C@H]1O[C@]2(OC)C[C@@](C)(O)[C@H]3C[C@@]4(C)CC[C@H]([C@@H](C)/C=C\C=C(C)C)[C@@H]4C/C=C/1[C@@H]32
- Activity (Escherichia coli): inactive
- Activity (Klebsiella aerogenes): inactive
- IC50 (NCI/ADR-RES): 7.9 µM
- Activity (Candida albicans): inactive
- IC50 [1]: > 20 µM
- IC50 (MDA-MB-231): 21.4 µM
- IC50 (MCF7): 9.4 µM
- IC50 (MCF-10A): > 40 µM
- Activity (Bacillus subtilis): inactive
- Activity (Pseudomonas aeruginosa): inactive

SMILES: CO[C@H]1C[C@H]2[C@@H]([C@@H](C)/C=C\C=C(C)C)CC[C@]2(C)C[C@H]2[C@H]3C1=CO[C@H]3C[C@@]2(C)O
- IC50 (NCI/ADR-RES): > 40 µM
- IC50 [1]: > 20 µM
- IC50 (MDA-MB-231): > 40 µM
- IC50 (MCF7): > 40 µM

SMILES: CC(C)=C/C=C\[C@H](C)[C@H]1CC[C@]2(C)CC3=C(C(=O)C[C@H]3C)/C(CO)=C\C[C@@H]12
- IC50 (NCI/ADR-RES): > 40 µM
- IC50 [1]: > 20 µM
- IC50 (MDA-MB-231): > 40 µM
- IC50 (MCF7): > 40 µM

SMILES: COc1cccc2c1C(=O)c1c(O)c3c(c(O)c1C2=O)C[C@@](O)(C(=O)CO)C[C@@H]3O[C@H]1C[C@H](N)[C@H](O)[C@H](C)O1 [DOXORUBICIN HYDROCHLORIDE]
- IC50 (NCI/ADR-RES): 2.9 µM
- IC50 [1]: 45 µM
- IC50 (MCF7): 0.1 µM
- IC50 (MCF-10A): 0.2 µM

SMILES: CC(C)=C/C=C\[C@H](C)[C@H]1CC[C@]2(C)C[C@H]3[C@@H](C(=O)C[C@@]3(C)O)/C(C=O)=C\C[C@@H]12
- Activity (Escherichia coli): inactive
- Activity (Klebsiella aerogenes): inactive
- IC50 (NCI/ADR-RES): 26.1 µM
- Activity (Candida albicans): inactive
- IC50 [1]: 6.8 µM
- IC50 (MDA-MB-231): 4.1 µM
- IC50 (MCF7): 12.8 µM
- IC50 (MCF-10A): > 40 µM
- Activity (Bacillus subtilis): inactive
- Activity (Pseudomonas aeruginosa): inactive

SMILES: CC(C)=C/C=C\[C@H](C)[C@H]1CC[C@]2(C)CC3=C(C(=O)C[C@H]3C)/C(C=O)=C\C[C@@H]12
- IC50 (NCI/ADR-RES): > 40 µM
- IC50 [1]: > 20 µM
- IC50 (MDA-MB-231): 39.8 µM
- IC50 (MCF7): > 40 µM

SMILES: CC(C)=C/C=C\[C@H](C)[C@H]1CC[C@]2(C)C[C@H]3[C@H]4/C(=C\C[C@@H]12)C(=O)O[C@H]4C[C@@]3(C)O
- IC50 (A549): > 50 µM
- Activity (Escherichia coli): inactive
- Activity (Klebsiella aerogenes): inactive
- IC50 (NCI/ADR-RES): > 40 µM
- Activity (Candida albicans): inactive
- IC50 [1]: > 20 µM
- IC50 (MDA-MB-231): > 40 µM
- IC50 (MCF7): > 40 µM
- IC50 (HL-60): > 50 µM
- Activity (Bacillus subtilis): inactive
- Activity (Pseudomonas aeruginosa): inactive

SMILES: CC(C)=C/C=C\[C@H](C)[C@H]1CC[C@]2(C)C[C@H]3[C@@H]4/C(=C\C[C@@H]12)CO[C@@H]4C[C@@]3(C)O
- IC50 (NCI/ADR-RES): > 40 µM
- IC50 [1]: > 20 µM
- IC50 (MDA-MB-231): > 40 µM
- IC50 (MCF7): > 40 µM

SMILES: CC(C)=C/C=C\[C@H](C)[C@H]1CC[C@]2(C)C[C@@H]3C(C)=CC(=O)[C@H]3/C(C=O)=C\C[C@@H]12
- Activity (Escherichia coli): inactive
- Activity (Klebsiella aerogenes): inactive
- IC50 (NCI/ADR-RES): 35.4 µM
- Activity (Candida albicans): inactive
- IC50 [1]: 16.8 µM
- IC50 (MDA-MB-231): 11.6 µM
- IC50 (MCF7): 15.4 µM
- IC50 (MCF-10A): > 40 µM
- Activity (Bacillus subtilis): inactive
- Activity (Pseudomonas aeruginosa): inactive

SMILES: CC(C)=C/C=C\[C@H](C)[C@H]1CC[C@]2(C)C[C@@H]3C(C)=CC(=O)[C@H]3/C(CO)=C\C[C@@H]12
- IC50 (A549): > 50 µM
- Activity (Escherichia coli): inactive
- Activity (Klebsiella aerogenes): inactive
- IC50 (NCI/ADR-RES): > 40 µM
- Activity (Candida albicans): inactive
- IC50 [1]: 1.9 µM
- IC50 (MDA-MB-231): > 20 µM
- IC50 (MCF7): > 40 µM
- IC50 (HL-60): > 50 µM
- Activity (Bacillus subtilis): inactive
- Activity (Pseudomonas aeruginosa): inactive

SMILES: CC(C)=C/C=C\[C@H](C)[C@H]1CC[C@]2(C)C[C@@H]3C(C)=CC(=O)[C@@H]3/C(C=O)=C\C[C@@H]12
- IC50 (NCI/ADR-RES): 34.6 µM
- IC50 [1]: 9.5 µM
- IC50 (MDA-MB-231): 14.1 µM
- IC50 (MCF7): 22.9 µM
- IC50 (MCF-10A): > 40 µM

SMILES: CC(C)=C/C=C\[C@H](C)[C@H]1CC[C@]2(C)C[C@H]3[C@@H]4/C(=C\C[C@@H]12)C(=O)O[C@]4(O)C[C@@]3(C)O
- Activity (Escherichia coli): inactive
- Activity (Klebsiella aerogenes): inactive
- IC50 (NCI/ADR-RES): > 40 µM
- Activity (Candida albicans): inactive
- IC50 [1]: > 20 µM
- IC50 (MDA-MB-231): > 40 µM
- IC50 (MCF7): > 40 µM
- Activity (Bacillus subtilis): inactive
- Activity (Pseudomonas aeruginosa): inactive

SMILES: CO[C@@H]1O[C@@]2(OC)C[C@@](C)(O)[C@H]3C[C@@]4(C)CC[C@H]([C@@H](C)/C=C\C=C(C)C)[C@@H]4C/C=C/1[C@H]32
- IC50 (A549): 0.6 µM
- Activity (Escherichia coli): inactive
- Activity (Klebsiella aerogenes): inactive
- Activity (Candida albicans): inactive
- IC50 (HL-60): 0.8 µM
- Activity (Bacillus subtilis): inactive
- Activity (Pseudomonas aeruginosa): inactive

SMILES: CC(C)=C/C=C\[C@H](C)[C@H]1CC[C@]2(C)C[C@H]3[C@H](C(=O)C[C@@]3(C)O)/C(C)=C\C[C@@H]12
- IC50 (A549): 15.1 µM
- IC50 (HL-60): 7 µM

SMILES: CO[C@H]1O[C@@]2(OC)C[C@@](C)(O)[C@H]3C[C@@]4(C)CC[C@H]([C@@H](C)/C=C\C=C(C)C)[C@@H]4C/C=C/1[C@H]32 [OPHIOBOLIN O]
- IC50 (A549): 2.4 µM
- Activity (Escherichia coli): inactive
- Activity (Klebsiella aerogenes): inactive
- Activity (Candida albicans): inactive
- IC50 (HL-60): 1.7 µM
- Activity (Bacillus subtilis): inactive
- Activity (Pseudomonas aeruginosa): inactive

From ChEMBL document CHEMBL4130606, “Ophiobolins from the Mangrove Fungus Aspergillus ustus” (J Nat Prod, 2018)
